Results from ChEMBL document CHEMBL1124738, “Novel 21-aminosteroids that inhibit iron-dependent lipid peroxidation and protect against central nervous system trauma” (J Med Chem, 1990).

Key:
Format in all cases: functional
Rattus norvegicus [1] = species on record: Rattus norvegicus; assay: Ability to inhibit iron-dependent lipid peroxidation in rat brain homogenate using MDA (malondialdehyde) formation assay at 300 uM
Mus musculus [2] = species on record: Mus musculus; assay: Lowest effective dose in a mouse head injury model was reported
Outline: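 Unanesthetized male CF-1 mice, 16–22 g; concussive head injury by weight drop (900 g cm for 16–20 g mice, 950 g cm for 20–22 g). Vehicle or compound given blindly as iv bolus 3–5 min post-injury; vehicle 0.05 N HCl or 0.5% Tween 80. Four groups of 20 per trial (vehicle plus three doses). Grip test on suspended taut string at 1 h; group score as mean time on string.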

Rattus norvegicus [3] = species on record: Rattus norvegicus; assay: Ability to inhibit iron-dependent lipid peroxidation in rat brain homogenate using MDA (malondialdehyde) formation assay
Outline: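 Incubations at 37 °C contain 20% ethanol and compound up to 300 μM, and are started with 200 μM Fe2+. They are stopped after 20 min with ice-cold 12.5% TCA in 0.8 N HCl. Readout is TBAR formation, reported as IC50 or % inhibition at 300 μM.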

Mus musculus [4] = assay: Percent increase in KCN lethality (cytotoxic hypoxia) model against male CF-1 mice at a dose 100 mg/kg administered intravenously; details: route intravenous
Mus musculus [5] = assay: Percent increase in KCN lethality (cytotoxic hypoxia) model against male CF-1 mice at a dose 30 mg/kg administered intravenously; details: route intravenous
Mus musculus [6] = assay: Evaluated in a potassium cyanide lethality (cytotoxic hypoxia) model against male CF-1 mice at a dose 30 mg/kg administered intravenously; details: route intravenous
Mus musculus [7] = assay: Evaluated in a potassium cyanide lethality (cytotoxic hypoxia) model against male CF-1 mice at 100 mg/kg administered intravenously; details: route intravenous

C[C@]12CCC(O)CC1CC[C@@H]1[C@@H]2C(=O)C[C@@]2(C)[C@H]1CC[C@]2(O)C(=O)CN1CCN(c2ccccn2)CC1 (some centres undefined)
inhibition (Rattus norvegicus [1]): 3%

C[C@]12CCC(=O)C=C1CCC1C2=CC[C@@]2(C)C1CC[C@]2(O)C(=O)CN1CCN(CCO)CC1 (some centres undefined)
inhibition (Rattus norvegicus [1]): 0%

C[C@@H]1C[C@H]2[C@@H]3CCC4CC(=O)CC[C@]4(C)C3=CC[C@]2(C)[C@@]1(O)C(=O)CN1CCN(c2ccccn2)CC1 (some centres undefined)
inhibition (Rattus norvegicus [1]): 31%

C[C@@H]1CC2C3CCC4=CC(=O)C=C[C@]4(C)C3=CC[C@]2(C)[C@H]1C(=O)CN1CCN(c2ccccn2)CC1 (some centres undefined)
inhibition (Rattus norvegicus [1]): 4% | Lowest effective dose (Mus musculus [2]): 10 mg/kg

Cc1c(C)c2c(c(C)c1O)CC[C@@](C)(CCC[C@H](C)CCC[C@H](C)CCCC(C)C)O2 [ALPHA-TOCOPHEROL]
IC50 (Rattus norvegicus [3]): 30 µM

C[C@]12C=CC(=O)C=C1CCC1C2[C@H](O)C[C@@]2(C)C1CC[C@]2(O)C(=O)CN1CCN(c2ccccn2)CC1 (some centres undefined)
inhibition (Rattus norvegicus [1]): 0%

CC(=O)N(O)CCCCCNC(=O)CCC(=O)N(O)CCCCCNC(=O)CCC(=O)N(O)CCCCCN [DEFEROXAMINE]
IC50 (Rattus norvegicus [3]): 112 µM

C[C@]12CCC(=O)C=C1CCC1C2=CC[C@@]2(C)C1CC[C@]2(O)C(=O)CN1CCNCC1 (some centres undefined)
inhibition (Rattus norvegicus [1]): 15%

C[C@]12CCC(=O)C=C1CCC1C2C(=O)C[C@@]2(C)C1CC[C@]2(O)C(=O)CN1CCN(c2ccccn2)CC1 (some centres undefined)
inhibition (Rattus norvegicus [1]): 3%

C[C@]12CCC(=O)C=C1CCC1C2=CC[C@@]2(C)C1CC[C@]2(O)C(=O)CN1CCN(c2ccccn2)CC1 (some centres undefined)
inhibition (Rattus norvegicus [1]): 23% | Lowest effective dose (Mus musculus [2]): 10 mg/kg

C[C@]12CCC(=O)C=C1CCC1C2=CC[C@@]2(C)C1CC[C@]2(O)C(=O)CN1CCN(Cc2ncccc2O)CC1 (some centres undefined)
inhibition (Rattus norvegicus [1]): 5%

COc1cccc(N2CCN(CC(=O)[C@@]3(O)CCC4C5CCC6=CC(=O)CC[C@]6(C)C5=CC[C@@]43C)CC2)n1 (some centres undefined)
IC50 (Rattus norvegicus [3]): 101 µM

CCN(CC)c1ccc(N2CCN(CC(=O)[C@H]3[C@H](C)CC4C5CCC6=CC(=O)C=C[C@]6(C)C5=CC[C@@]43C)CC2)nc1N(CC)CC.O=C(O)/C=C/C(=O)O (some centres undefined)
Increase in LD50 (Mus musculus [4]): 46% | Increase in LD50 (Mus musculus [5]): 15% | IC50 (Rattus norvegicus [3]): 3 µM | Lowest effective dose (Mus musculus [2]): 0.003 mg/kg

COc1ccccc1N1CCN(CC(=O)[C@@]2(O)CCC3C4CCC5=CC(=O)CC[C@]5(C)C4=CC[C@@]32C)CC1 (some centres undefined)
inhibition (Rattus norvegicus [1]): 37%

C[C@@H]1C[C@H]2[C@@H]3CCC4=CC(=O)C=C[C@]4(C)C3=CC[C@]2(C)[C@H]1C(=O)CN1CCN(c2cc(N3CCCC3)nc(N3CCCC3)n2)CC1 [TIRILAZAD]
Increase in LD50 (Mus musculus [4]): 20% | Increase in LD50 (Mus musculus [5]): 14% | IC50 (Rattus norvegicus [3]): 18 µM | Lowest effective dose (Mus musculus [2]): 0.003 mg/kg

C[C@]12CC[C@H]3[C@@H](CCC4=CC(=O)CC[C@@]43C)[C@@H]1CC[C@@H]2C(=O)CN1CCN(c2ccccn2)CC1
inhibition (Rattus norvegicus [1]): 9%

C[C@]12CCC(=O)C=C1CCC1C2=CC[C@@]2(C)C1CC[C@]2(O)C(=O)CN1CCN(c2cccc(N3CCCC3)n2)CC1 (some centres undefined)
IC50 (Rattus norvegicus [3]): 57 µM

C[C@H]1CC2C([C@@H](O)C[C@@]3(C)C2CC[C@]3(O)C(=O)CN2CCN(c3ccccn3)CC2)[C@@]2(C)C=CC(=O)C=C12 (some centres undefined)
inhibition (Rattus norvegicus [1]): 0%

C[C@]12CCC(=O)C=C1CCC1C2=CC[C@@]2(C)C1CC[C@]2(O)C(=O)CN1CCN(c2cc(N3CCCC3)nc(N3CCCC3)n2)CC1.O=C(O)/C=C/C(=O)O (some centres undefined)
Increase in LD50 (Mus musculus [6]): 0% | inhibition (Rattus norvegicus [1]): 25% | Increase in LD50 (Mus musculus [7]): 33% | Lowest effective dose (Mus musculus [2]): 1 mg/kg

C[C@]12CCC(=O)C=C1CCC1C2[C@H](O)C[C@@]2(C)C1CC[C@]2(O)C(=O)CN1CCN(c2ccccn2)CC1 (some centres undefined)
inhibition (Rattus norvegicus [1]): 20%

C[C@]12CC(=O)[C@H]3[C@@H](CCC4=CC(=O)CC[C@@]43C)[C@@H]1CC[C@@H]2C(=O)CN1CCN(c2ccccn2)CC1
inhibition (Rattus norvegicus [1]): 14%

CCNc1cccnc1N1CCN(CC(=O)[C@H]2[C@H](C)CC3C4CCC5=CC(=O)C=C[C@]5(C)C4=CC[C@@]32C)CC1.O=C(O)/C=C/C(=O)O (some centres undefined)
IC50 (Rattus norvegicus [3]): 15 µM | Lowest effective dose (Mus musculus [2]): 0.03 mg/kg

C[C@]12CCC(=O)C=C1CC[C@@H]1[C@@H]2CC[C@@]2(C)[C@H]1CC[C@]2(O)C(=O)CN1CCN(c2ccccn2)CC1
inhibition (Rattus norvegicus [1]): 26%

C[C@H]1C[C@@H]2[C@H]([C@@H](O)C[C@@]3(C)[C@H]2CC[C@]3(O)C(=O)COC(=O)CCC(=O)[O-])[C@@]2(C)C=CC(=O)C=C12.[Na+] [METHYLPREDNISOLONE SODIUM SUCCINATE]
inhibition (Rattus norvegicus [1]): 0% | Increase in LD50 (Mus musculus [4]): 20% | Increase in LD50 (Mus musculus [5]): 0% | Lowest effective dose (Mus musculus [2]): 15 mg/kg
